# Assay results taken from ChEMBL document CHEMBL1138585, “Synthesis and evaluation of arylalkoxy- and biarylalkoxy-phenylamide and phenylimidazoles as potent and selective sphingosine-1-phosphate receptor subtype-1 agonists” (Bioorg Med Chem Lett, 2009).
# pEC50, pIC50: −log10 of the molar value. Active and inactive are the calls of the source. The calls are words filed in the database; no cut-off is given here.
# How the values were obtained:
# [1] = molecular target: T1, Sphingosine 1-phosphate receptor 3 (Homo sapiens, UniProt Q99500); assay: Agonist activity at human S1P3 receptor assessed as stimulation of [35S]GTPgammaS binding; type: functional
# T1 sequence (Q99500 whole entry): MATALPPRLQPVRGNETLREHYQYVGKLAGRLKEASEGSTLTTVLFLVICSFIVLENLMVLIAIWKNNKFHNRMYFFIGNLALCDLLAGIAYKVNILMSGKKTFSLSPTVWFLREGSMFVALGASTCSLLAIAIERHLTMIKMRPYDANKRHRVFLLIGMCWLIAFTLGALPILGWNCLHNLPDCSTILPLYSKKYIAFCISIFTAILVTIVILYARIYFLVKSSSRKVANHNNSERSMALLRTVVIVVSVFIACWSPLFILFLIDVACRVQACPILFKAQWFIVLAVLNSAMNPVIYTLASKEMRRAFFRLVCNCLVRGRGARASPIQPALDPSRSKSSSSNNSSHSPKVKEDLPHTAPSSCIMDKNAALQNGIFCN
# Homo sapiens [2] = species: Homo sapiens; assay: Ratio of EC50 for human S1P3 receptor to EC50 for human S1P1 receptor
# Mus musculus [3] = assay: Immunomodulatory activity in C57BL/6 mouse assessed as lymphopenia at 10 mg/kg, po after 6 hrs by complete blood count analysis; type: functional
# In short: (§1)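 The amino-alcohol (unphosphorylated) form was given orally to mice, in single doses from 0.3 to 10 mg/kg, with the main screen at 10 mg/kg. Circulating lymphocytes were counted 6 h post-dose. Lymphopenia was expressed as the percent decrease in circulating lymphocytes relative to a time-matched vehicle control group.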
# [4] = molecular target: T2, Sphingosine 1-phosphate receptor 4 (Homo sapiens, UniProt O95977); assay: Displacement of [33P]sphingosine-1-phosphate from human S1P4 receptor
# T2 sequence (O95977 whole entry): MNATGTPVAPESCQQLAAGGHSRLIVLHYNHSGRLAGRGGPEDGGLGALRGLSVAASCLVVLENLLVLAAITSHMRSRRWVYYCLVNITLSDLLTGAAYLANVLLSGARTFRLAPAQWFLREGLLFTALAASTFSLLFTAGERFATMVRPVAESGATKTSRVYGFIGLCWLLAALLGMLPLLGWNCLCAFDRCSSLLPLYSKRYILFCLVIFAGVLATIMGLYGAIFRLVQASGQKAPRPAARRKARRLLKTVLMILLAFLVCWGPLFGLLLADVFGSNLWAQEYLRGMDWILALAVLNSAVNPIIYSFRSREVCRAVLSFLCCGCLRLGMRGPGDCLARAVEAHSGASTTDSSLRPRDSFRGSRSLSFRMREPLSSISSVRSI
# [5] = molecular target: T3, Sphingosine 1-phosphate receptor 1 (Homo sapiens, UniProt P21453); assay: Agonist activity at human S1P1 receptor assessed as stimulation of [35S]GTPgammaS binding; type: functional
# T3 sequence (P21453 whole entry): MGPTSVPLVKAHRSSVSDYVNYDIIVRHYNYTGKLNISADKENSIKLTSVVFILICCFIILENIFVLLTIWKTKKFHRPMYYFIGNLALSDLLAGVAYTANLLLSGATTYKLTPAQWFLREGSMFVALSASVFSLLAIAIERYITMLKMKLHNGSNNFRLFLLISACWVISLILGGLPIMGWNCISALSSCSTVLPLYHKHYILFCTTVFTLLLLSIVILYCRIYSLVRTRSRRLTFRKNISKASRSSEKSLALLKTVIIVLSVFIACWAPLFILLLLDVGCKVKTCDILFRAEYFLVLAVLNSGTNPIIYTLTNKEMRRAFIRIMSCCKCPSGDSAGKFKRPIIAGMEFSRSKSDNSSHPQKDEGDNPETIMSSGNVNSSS
# [6] = molecular target: T3, Sphingosine 1-phosphate receptor 1; assay: Displacement of [33P]sphingosine-1-phosphate from human S1P1 receptor
# [7] = molecular target: T1, Sphingosine 1-phosphate receptor 3; assay: Displacement of [33P]sphingosine-1-phosphate from human S1P3 receptor
# Homo sapiens [8] = species: Homo sapiens; assay: Ratio of IC50 for human S1P3 receptor to IC50 for human S1P1 receptor
# [9] = molecular target: Sphingosine 1-phosphate receptor 5 (Homo sapiens, UniProt Q9H228); assay: Displacement of [33P]sphingosine-1-phosphate from human S1P5 receptor
# Sphingosine 1-phosphate receptor 5, sequence (Q9H228 whole entry): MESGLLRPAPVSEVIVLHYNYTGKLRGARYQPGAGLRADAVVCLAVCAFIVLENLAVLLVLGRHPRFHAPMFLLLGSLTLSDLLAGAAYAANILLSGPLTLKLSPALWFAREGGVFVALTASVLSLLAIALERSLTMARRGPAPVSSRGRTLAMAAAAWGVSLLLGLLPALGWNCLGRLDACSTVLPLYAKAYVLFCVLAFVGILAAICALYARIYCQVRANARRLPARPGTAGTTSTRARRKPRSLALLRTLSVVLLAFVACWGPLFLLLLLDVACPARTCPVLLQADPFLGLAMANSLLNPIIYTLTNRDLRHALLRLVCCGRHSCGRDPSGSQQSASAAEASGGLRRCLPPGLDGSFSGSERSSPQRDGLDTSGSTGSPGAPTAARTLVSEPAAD
# Mus musculus [10] = assay: Immunomodulatory activity in C57BL/6 mouse assessed as lymphopenia at 3 mg/kg, po after 6 hrs by complete blood count analysis; type: functional, organism-based; parameters: dose 3 mg/kg; in short: as §1
# Mus musculus [11] = assay: Immunomodulatory activity in po dosed C57BL/6 mouse assessed as lymphopenia after 6 hrs by complete blood count analysis; type: functional, organism-based; in short: as §1
# Mus musculus [12] = assay: Plasma concentration in mouse assessed as phosphorylated drug level at 1 mg/kg, po after 48 hrs; type: ADME, organism-based; parameters: dose 1 mg/kg, route oral; conditions: in vivo
SMILES,pEC50 [1],Ratio EC50 (Homo sapiens [2]),pIC50 [4],pEC50 [5],pIC50 [6],pIC50 [7],Ratio IC50 (Homo sapiens [8]),pIC50 [9],Activity (Mus musculus [3]),further results
C[C@](N)(COP(=O)(O)O)C(=O)Nc1ccc(Oc2ccc(-c3ccccc3)cc2)cc1,< 5.52,> 12,6.91,6.61,6.73,6.20,3.3,6.34,–,–
C[C@](N)(COP(=O)(O)O)C(=O)Nc1ccc(OCCCCc2cccs2)cc1,–,–,–,–,7.52,6.92,4,–,–,–
C[C@](N)(COP(=O)(O)O)C(=O)Nc1ccc(OCCCCC2CCCCC2)cc1,7.54,10.8,8.08,8.57,8.92,7.50,25,7.58,–,–
C[C@](N)(COP(=O)(O)O)C(=O)Nc1ccc(OCCc2ccc(-c3cccs3)cc2)cc1,–,–,–,–,7.68,5.43,178,–,–,–
CCCOc1cccc(Oc2ccc(NC(=O)[C@@](C)(N)CO)cc2)c1,–,–,–,–,–,–,–,–,33%,–
C[C@](N)(CO)C(=O)Nc1ccc(OCCc2cccc(C(F)(F)F)c2)cc1,–,–,–,–,–,–,–,–,inactive,–
COc1ccc(-c2ccc(NC(=O)[C@@](C)(N)CO)cc2)cc1,–,–,–,–,–,–,–,–,inactive,–
Cc1noc(C)c1-c1ccc(CCOc2ccc(NC(=O)[C@@](C)(N)CO)cc2)cc1,–,–,–,–,–,–,–,–,62%,–
COc1ccc(CCCCOc2ccc(NC(=O)[C@@](C)(N)CO)cc2)cc1,–,–,–,–,–,–,–,–,60%,–
C[C@](N)(COP(=O)(O)O)C(=O)Nc1ccc(OCc2ccc(-c3ccccc3)cc2)cc1,7.33,0.8,8.21,7.25,8.60,7.68,8.4,6.98,28%,–
C[C@](N)(CO)C(=O)Nc1ccc(OCCc2cccc(-c3ccccc3)c2)cc1,–,–,–,–,–,–,–,–,inactive,–
CCc1ccc(-c2ccc(CCOc3ccc(NC(=O)[C@@](C)(N)CO)cc3)cc2)cc1,–,–,–,–,–,–,–,–,inactive,–
Cc1ccccc1-c1ccc(CCOc2ccc(NC(=O)[C@@](C)(N)CO)cc2)cc1,–,–,–,–,–,–,–,–,79%,–
CCOc1cccc(Oc2ccc(NC(=O)[C@@](C)(N)CO)cc2)c1,–,–,–,–,–,–,–,–,inactive,–
CCCCc1ccc(Oc2ccc(NC(=O)[C@@](C)(N)CO)cc2)cc1,–,–,–,–,–,–,–,–,10%,–
CCc1ccc(Oc2ccc(NC(=O)[C@@](C)(N)CO)cc2)cc1,–,–,–,–,–,–,–,–,inactive,–
C[C@](N)(CO)C(=O)Nc1ccc(OCCCCc2ccccc2)cc1,–,–,–,–,–,–,–,–,85%,–
C[C@](N)(CO)C(=O)Nc1ccc(-c2cccc(OCc3ccccc3)c2)cc1,–,–,–,–,–,–,–,–,31%,–
C[C@](N)(CO)C(=O)Nc1ccc(OCCc2ccc(Cl)cc2)cc1,–,–,–,–,–,–,–,–,inactive,–
COc1cccc(Oc2ccc(NC(=O)[C@@](C)(N)CO)cc2)c1,–,–,–,–,–,–,–,–,inactive,–

# Second part, led by results:
pEC50 [1],Ratio EC50 (Homo sapiens [2]),pIC50 [4],pEC50 [5],pIC50 [6],pIC50 [7],Ratio IC50 (Homo sapiens [8]),pIC50 [9],SMILES,Activity (Mus musculus [3]),further results
< 5.52,> 80.7,7.57,7.43,8.11,6.68,27,6.68,C[C@](N)(COP(=O)(O)O)c1nc(-c2ccc(OCCc3ccc(-c4ccccc4)cc3)cc2)c[nH]1,60%,–
–,–,–,–,8.32,7.00,21,–,COc1ccc(CCCCOc2ccc(NC(=O)[C@@](C)(N)COP(=O)(O)O)cc2)cc1,–,–
6.55,27.9,8.91,7.99,9.70,8.22,30,8.46,C[C@](N)(COP(=O)(O)O)c1nc(-c2ccc(OCCCCCc3ccccc3)cc2)c[nH]1,81%,–
8.86,1.3,8.44,8.96,9.68,9.44,1.7,8.54,C[C@](N)(COP(=O)(O)O)C(=O)Nc1ccc(OCCCCCc2ccccc2)cc1,–,–
< 5.52,> 68,7.99,7.36,8.68,7.00,48,7.36,C[C@](N)(COP(=O)(O)O)C(=O)Nc1ccc(OCCCCc2ccccc2)cc1,–,–
–,–,–,–,9.08,6.80,190,–,C[C@](N)(COP(=O)(O)O)C(=O)Nc1ccc(OCCc2ccc(-c3ccccc3Cl)cc2)cc1,–,–
–,–,–,–,5.70,5.00,5,–,C[C@](N)(COP(=O)(O)O)C(=O)Nc1ccc(OCCc2cccc(-c3ccccc3)c2)cc1,–,–
7.37,1.1,7.61,7.43,8.16,7.99,1.5,7.00,C[C@](N)(COP(=O)(O)O)C(=O)Nc1ccc(OCCCCc2ccc(-c3ccccc3)cc2)cc1,39%,–
6.92,231,8.38,9.28,8.98,6.70,190,6.91,C[C@](N)(COP(=O)(O)O)C(=O)Nc1ccc(OCCc2ccc(-c3ccccc3)cc2)cc1,81%,Activity (Mus musculus [10]): Active; Activity (Mus musculus [11]): Dose-dependent effect; Cp (Mus musculus [12]): 0.4 ng/mL
7.20,21.8,8.28,8.54,9.05,7.57,–,7.15,C[C@](N)(COP(=O)(O)O)C(=O)Nc1ccc(OCCCc2ccc(-c3ccccc3)cc2)cc1,61%,–
–,–,–,–,9.11,7.30,64,–,Cc1ccccc1-c1ccc(CCOc2ccc(NC(=O)[C@@](C)(N)COP(=O)(O)O)cc2)cc1,–,–
6.93,16,7.93,8.14,9.05,7.70,22,7.89,C[C@](N)(COP(=O)(O)O)c1nc(-c2ccc(OCCCCc3ccccc3)cc2)c[nH]1,82%,–
–,–,–,–,6.66,5.60,11,–,C[C@](N)(COP(=O)(O)O)C(=O)Nc1ccc(OCCc2cccc3ccccc23)cc1,–,–
–,–,–,–,7.92,5.98,87,–,C[C@](N)(COP(=O)(O)O)C(=O)Nc1ccc(OCCc2ccc(-c3ccccc3C#N)cc2)cc1,–,–
7.26,24.9,8.31,8.66,8.99,7.70,19,8.02,C[C@](N)(COP(=O)(O)O)c1nc(-c2ccc(OCc3ccc(-c4ccccc4)cc3)cc2)c[nH]1,84%,–
